# Results of several laboratories.
# Target: Activin receptor type-1B (ACVR1B, Homo sapiens, UniProt P36896)
# Residues used in one study (P36896 24-505): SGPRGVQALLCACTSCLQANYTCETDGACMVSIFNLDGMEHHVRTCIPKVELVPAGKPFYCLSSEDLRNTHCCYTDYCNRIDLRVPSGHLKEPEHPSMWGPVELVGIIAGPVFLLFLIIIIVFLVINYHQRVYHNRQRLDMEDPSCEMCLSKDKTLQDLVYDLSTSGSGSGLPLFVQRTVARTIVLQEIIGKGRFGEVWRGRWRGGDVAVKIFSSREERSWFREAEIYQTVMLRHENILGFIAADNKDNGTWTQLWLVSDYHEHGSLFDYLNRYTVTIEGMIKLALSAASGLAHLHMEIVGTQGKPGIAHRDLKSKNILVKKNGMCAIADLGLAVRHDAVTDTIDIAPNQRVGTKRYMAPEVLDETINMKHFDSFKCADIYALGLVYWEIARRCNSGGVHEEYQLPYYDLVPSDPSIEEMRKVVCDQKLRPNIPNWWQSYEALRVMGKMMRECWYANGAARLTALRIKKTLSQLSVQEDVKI
Structure (SMILES),test,conditions,measurement,value
C[C@H](c1ccc(F)cc1)N(Cc1cccc(C(=O)O)c1)C(=O)c1cnc2ccccc2c1,"cell-free assay, competition with immobilised ligand",1 µM,remaining binding,100%
Cc1ccc(Nc2nccc(N(C)c3ccc4c(C)n(C)nc4c3)n2)cc1S(N)(=O)=O,"cell-free assay, inhibitor",0.3 µM,inhibition,-22%
CCN(CC)c1ccc(C2=NNC(=O)CC2C)cc1[N+](=O)[O-] (stereo not shown),"enzyme activity, inhibitor",10 µM,remaining activity,109%
CN1CCC2(CC1)NC(=O)c1c(c3ccc(Cl)c(Cl)c3n1C)C2C#N (racemic),"thermal stability, DSF",10 µM,ΔTm,0.3 °C
Cc1ccc(NC(=O)c2ccc(C)c(C(F)(F)F)c2)cc1C#Cc1nn(C2CCC(O)CC2)c2ncnc(N)c12 (stereo not shown),cell-free assay,10 µM,remaining signal,79%
CN([C@@H]1CCc2c(CC(=O)O)c3cc(S(C)(=O)=O)ccc3n2C1)S(=O)(=O)c1ccc(F)cc1,"cell-free assay, competition with immobilised ligand",1 µM,remaining binding,99%
Cc1sc(C(=O)NC2COC2)cc1-n1cc(NC(=O)Nc2c(F)cccc2Cl)cn1,"enzyme activity, inhibitor",10 µM,remaining activity,78.5%
CNC(=O)c1cc(Oc2ccc(NC(=O)Nc3ccc(Cl)c(C(F)(F)F)c3)cc2)ccn1,"cell-free assay, inhibitor",10 µM,inhibition,17%
O=C(Nc1ccc(Oc2ccc(F)cc2)cc1)N1CCc2ncccc2[C@H]1c1ccc(F)cc1,"cell-free assay, competition with immobilised ligand",1 µM,remaining binding,94%
O=C(CSc1nc2nccnc2c(=O)n1CCc1ccccc1)Nc1nccs1,"enzyme activity, inhibitor",10 µM,inhibition,4%
CC(C)(C)c1nc(-c2cccc(NS(=O)(=O)c3c(F)cccc3F)c2F)c(-c2ccnc(N)n2)s1,"enzyme activity, inhibitor, radiometric",1 µM,remaining activity,22%
COc1cc2ncnc(Nc3ccc(Oc4ccccc4)c(C)c3C)c2cc1OC,"enzyme activity, inhibitor",1 µM,inhibition,-3%
CO[C@@H](C)c1c(Nc2ccc([C@H](N(C)C(=O)C3CCS(=O)(=O)CC3)C(F)(F)F)cc2)cnc2cc(Cl)nn12,"cell-free assay, competition with immobilised ligand",1 µM,remaining binding,72%
N#CCCc1ccc2c(c1)-c1[nH]c3ccc([N+](=O)[O-])cc3c1CC(=O)N2,cell-free assay,0.5 µM,remaining signal,110%
Cn1nc(C(=O)NCc2ccc(C(=O)O)cc2)cc1-c1ccc2[nH]ccc2c1,"cell-free assay, competition with immobilised ligand",0.1 µM,remaining binding,83%
Cn1c2c(Cl)c(Cl)ccc2c2cc[nH]c(=O)c21,"thermal stability, DSF",10 µM,ΔTm,3.1 °C
CN(C)C1CCN(CC#Cc2nn(C3CCCC3)c3nc(NCc4ccccc4)ncc23)C1 (stereo not shown),"enzyme activity, inhibitor, FRET",10 µM,inhibition,-8%
CC(C)(O)[C@H]1CC[C@H](Nc2ccc3ncc(-c4cccc(C(F)(F)F)c4)n3n2)CC1,"enzyme activity, inhibitor",1 µM,remaining activity,100%
O=C1NC(=O)c2cc(Nc3ccc(F)cc3)c(Nc3ccc(F)cc3)cc21,cell-free assay,0.5 µM,remaining signal,94.2%
CSc1cccnc1N1CCN(Cc2nc3ccccc3[nH]2)CC1,"cell-free assay, competition with immobilised ligand",1 µM,remaining binding,100%
COc1cc(-c2cc(-c3ccc(N4CCNCC4)cc3)cnc2C)cc(OC)c1OC,"enzyme activity, inhibitor",0.1 µM,inhibition,9%
Cn1c2c(c3ccc(Cl)c(Cl)c31)C(C#N)C1(CCN(C(=O)OC(C)(C)C)CC1)NC2=O (racemic),"thermal stability, DSF",10 µM,ΔTm,-0.1 °C
Cc1cnc(NC2CCOCC2)nc1-n1cnc(C(=O)NC(CN)c2cc(F)cc(Cl)c2)c1 (stereo not shown),"enzyme activity, inhibitor, radiometric",1 µM,remaining activity,109%
CNCc1ccccc1-c1csc([C@H](C)Nc2nc(C)nc3cc(OC)c(OC)cc23)c1,"cell-free assay, competition with immobilised ligand",1 µM,remaining binding,100%
CCN1CCC2(CC1)NC(=O)c1c(c3ccc(Cl)c(Cl)c3n1C)C2C#N (racemic),"thermal stability, DSF",10 µM,ΔTm,0 °C
O=c1cc(-c2cccc3c2Sc2ccccc2S3)oc(N2CCOCC2)c1,"enzyme activity, inhibitor",0.5 µM,remaining activity,114%
Cn1c2c(c3ccc(Cl)c(Cl)c31)C(C#N)C(C)(C)NC2=O (stereo not shown),"thermal stability, DSF",10 µM,ΔTm,2.9 °C
CCOCCn1cc(C(=O)Nc2ccc(-n3nc(-c4cccnc4)cc3C(F)(F)F)cn2)ccc1=O,"cell-free assay, competition with immobilised ligand",1 µM,remaining binding,79%
